In assay [1] the target is T1, SNAP-mGluR3 (Rattus norvegicus, UniProt P31422). Description: GIRK current, whole-cell patch clamp. The assay is classed as cell-based. Particulars: GIRK1-F137S co-expressed.
The target in assay [2] is T1, SNAP-mGluR3. The assay can be described thus: GIRK current, whole-cell patch clamp. The assay is classed as cell-based. The method, boiled down:
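Cells grown in DMEM with 10% FBS at 37 °C/5% CO2, seeded on poly-L-lysine-coated glass coverslips, and co-transfected (Lipofectamine 2000) with receptor, GIRK1-F137S homotetramer and tdTomato. Medium was switched at 6 h to 5 µM LY341495. Whole-cell voltage clamp at −60 mV 24–36 h post-transfection. Log EC50 of point mutants versus WT compared by extra sum-of-squares F-test.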

Where two headings read alike, the source gives them in different places.

T1 sequence (P31422 23-879): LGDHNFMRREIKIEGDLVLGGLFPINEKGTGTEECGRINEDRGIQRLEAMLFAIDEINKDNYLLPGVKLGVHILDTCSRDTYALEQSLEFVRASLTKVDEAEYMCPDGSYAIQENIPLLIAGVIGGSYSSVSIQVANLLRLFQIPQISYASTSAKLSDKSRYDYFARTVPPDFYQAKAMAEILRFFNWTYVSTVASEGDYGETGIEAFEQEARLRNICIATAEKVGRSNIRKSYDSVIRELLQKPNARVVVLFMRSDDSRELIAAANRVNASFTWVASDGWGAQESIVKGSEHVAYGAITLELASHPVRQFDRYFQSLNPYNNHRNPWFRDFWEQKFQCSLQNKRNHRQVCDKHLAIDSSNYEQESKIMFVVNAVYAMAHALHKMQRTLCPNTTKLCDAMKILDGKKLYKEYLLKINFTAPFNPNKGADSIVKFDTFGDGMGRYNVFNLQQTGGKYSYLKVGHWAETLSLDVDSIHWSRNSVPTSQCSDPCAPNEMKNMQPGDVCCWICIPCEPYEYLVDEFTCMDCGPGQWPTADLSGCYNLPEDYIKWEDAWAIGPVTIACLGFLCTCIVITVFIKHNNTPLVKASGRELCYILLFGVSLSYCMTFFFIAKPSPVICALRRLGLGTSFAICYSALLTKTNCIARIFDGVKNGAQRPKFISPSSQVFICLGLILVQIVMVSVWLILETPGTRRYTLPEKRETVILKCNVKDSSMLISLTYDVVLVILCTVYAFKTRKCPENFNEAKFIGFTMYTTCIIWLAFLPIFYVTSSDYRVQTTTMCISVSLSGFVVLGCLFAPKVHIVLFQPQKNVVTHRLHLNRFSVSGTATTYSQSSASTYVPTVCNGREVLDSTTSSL

In general, EC50 refers to the concentration that produces a half-maximal response. A higher EC50 goes with lower potency in that assay. As for `N[C@@H](CCC(=O)O)C(=O)O` [glutamate], on SNAP-mGluR3 [1] (orthosteric agonist), the half-maximal effective concentration (EC50) entry is given as “All three agonists produced dose-dependent, reversible GIRK currents”. Take `N[C@H](C(=O)O)C1[C@@H](C(=O)O)[C@@H]1C(=O)O` (stereo partly shown) [DCG-IV]: the EC50 entry at SNAP-mGluR3 [1] (orthosteric partial agonist) is given as “All three agonists produced dose-dependent, reversible GIRK currents”.

`COc1ccc(C(=O)O)cc1OC[C@H](C)COc1ccc(C(=O)CC(C)(C)C)c(O)c1C` [VU6023326, (R)−3-(3-(4-(3,3-dimethylbutanoyl)−3-hydroxy-2-methylphenoxy)−2-methyl-propoxy)−4-methoxybenzoic acid]: it took 7.94 nM to reach a half-maximal effect at SNAP-mGluR3 [2] (EC50). In the case of `N[C@@]1(C(=O)O)CO[C@H]2[C@H](C(=O)O)[C@H]21` [LY379268], the EC50 result at SNAP-mGluR3 [1] (orthosteric agonist) was “All three agonists produced dose-dependent, reversible GIRK currents”.

The record behind these values is PMC11294631 (Nature Communications, 2024).
